According to ChEMBL document CHEMBL4351006, “A new exploration towards aminothiazolquinolone oximes as potentially multi-targeting antibacterial agents: Design, synthesis and evaluation acting on microbes, DNA, HSA and topoisomerase IV” (Eur J Med Chem, 2019):
≈ marks a conversion by molar mass, not a printed value. Calls of active or inactive are those of the source. The rule behind the calls is not given here.

Tests used:
[1] = tested on: Staphylococcus aureus; assay: Potentiation of cefixime-mediated antibacterial activity against methicillin resistant Staphylococcus aureus N315 assessed as cefixime MIC incubated for 24 hrs by two fold serial dilution method (reference value: 31.52 10^-3 mM); assay type: functional; conditions: N315, 24 h
[2] = tested on: Klebsiella pneumoniae; assay: Potentiation of cefixime-mediated antibacterial activity against Klebsiella pneumoniae assessed as cefixime MIC incubated for 24 hrs by two fold serial dilution method (reference value: 15.76 10^-3 mM); assay type: functional
[3] = tested on: Staphylococcus aureus; assay: Potentiation of cefixime-mediated antibacterial activity against Staphylococcus aureus assessed as cefixime MIC incubated for 24 hrs by two fold serial dilution method (reference value: 31.52 10^-3 mM); assay type: functional
[4] = tested on: Candida tropicalis; assay: Potentiation of fluconazole-mediated antifungal activity against Candida tropicalis assessed as fluconazole MIC incubated for 24 hrs by two fold serial dilution method (reference value: 26.12 10^-3 mM); assay type: functional
[5] = tested on: Candida albicans; assay: Potentiation of fluconazole-mediated antifungal activity against Candida albicans assessed as fluconazole MIC incubated for 24 hrs by two fold serial dilution method (reference value: 13.06 10^-3 mM); assay type: functional
[6] = tested on: Staphylococcus aureus; assay: Induction of membrane permeabilization in methicillin resistant Staphylococcus aureus assessed as increase in fluorescence intensity steady state at 12 times of MIC after 100 mins by propidium iodide staining based fluorescence microscopy; assay type: functional, organism-based
Procedure, shortened: (§1)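 MRSA cells were treated with the compound and stained with propidium iodide, which enters cells with damaged membranes and fluoresces on binding DNA. Fluorescence intensity was followed over time against untreated bacteria.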

[7] = biological target: T1, Albumin (Homo sapiens, UniProt P02768); assay: Binding affinity to HSA assessed as binding constant at 286 K by fluorescence spectroscopy based Scatchard method; assay type: ADME; conditions: isolated protein
[8] = tested on: Escherichia coli; assay: Antibacterial activity against Escherichia coli assessed as reduction in bacterial cell viability incubated for 24 hrs by two fold serial dilution method; assay type: functional
Procedure, shortened: (§2)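 Broth two-fold serial dilution run to CLSI guidelines. Chloromycin, norfloxacin and fluconazole served as reference drugs.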

[9] = tested on: Candida albicans; assay: Antifungal activity against Candida albicans assessed as reduction in fungal cell viability incubated for 24 hrs by two fold serial dilution method; assay type: functional; procedure, shortened: as §2
[10] = tested on: Staphylococcus aureus; assay: Antibacterial activity against methicillin resistant Staphylococcus aureus N315 assessed as reduction in bacterial cell viability in presence of cefixime incubated for 24 hrs by two fold serial dilution method; assay type: functional; conditions: N315, 24 h
[11] = tested on: Klebsiella pneumoniae; assay: Antibacterial activity against Klebsiella pneumoniae assessed as reduction in bacterial cell viability incubated for 24 hrs by two fold serial dilution method; assay type: functional; procedure, shortened: as §2
[12] = biological target: T1, Albumin; assay: Binding affinity to HSA assessed as change in enthalpy at 298 K by Van't Hoff plot analysis; assay type: ADME; conditions: isolated protein
[13] = tested on: Staphylococcus aureus; assay: Synergistic antibacterial activity against Staphylococcus aureus assessed as FICI in presence of cefixime incubated for 24 hrs by two fold serial dilution method; assay type: functional
[14] = tested on: Candida albicans; assay: Antifungal activity against Candida albicans assessed as reduction in fungal cell viability in presence of fluconazole incubated for 24 hrs by two fold serial dilution method
[15] = biological target: T1, Albumin; assay: Binding affinity to HSA assessed as change in entropy at 298 K by Van't Hoff plot analysis; assay type: ADME; conditions: isolated protein
[16] = tested on: Pseudomonas aeruginosa; assay: Antibacterial activity against Pseudomonas aeruginosa ATCC 27853 assessed as reduction in bacterial cell viability incubated for 24 hrs by two fold serial dilution method; assay type: functional; conditions: ATCC 27853, 24 h; procedure, shortened: as §2
[17] = tested on: Staphylococcus aureus; assay: Potency index, ratio of MIC of chloromycin to MIC of compound for antibacterial activity against methicillin resistant Staphylococcus aureus N315 assessed as reduction in bacterial cell viability incubated for 24 hrs by two fold serial dilution method; assay type: functional
[18] = biological target: T1, Albumin; assay: Binding affinity to HSA assessed as Stern-Volmer quenching constant at 310 K by fluorescence spectroscopy; assay type: ADME; conditions: isolated protein
[19] = tested on: Candida tropicalis; assay: Synergistic antifungal activity against Candida tropicalis assessed as FICI in presence of fluconazole incubated for 24 hrs by two fold serial dilution method
[20] = tested on: Staphylococcus aureus; assay: Antibacterial activity against Staphylococcus aureus ATCC 25923 assessed as reduction in bacterial cell viability incubated for 24 hrs by two fold serial dilution method; assay type: functional; conditions: ATCC 25923, 24 h; procedure, shortened: as §2
[21] = biological target: T1, Albumin; assay: Binding affinity to HSA assessed as change in gibbs free energy at 286 K by Van't Hoff plot analysis; assay type: ADME; conditions: isolated protein
[22] = biological target: T1, Albumin; assay: Binding affinity to HSA assessed as quenching constant at 298 K by fluorescence spectroscopy; assay type: ADME; conditions: isolated protein
[23] = biological target: T1, Albumin; assay: Binding affinity to HSA assessed as change in gibbs free energy at 310 K by Van't Hoff plot analysis; assay type: ADME; conditions: isolated protein
[24] = biological target: T1, Albumin; assay: Binding affinity to HSA assessed as binding constant at 310 K by fluorescence spectroscopy based Scatchard method; assay type: ADME; conditions: isolated protein
[25] = biological target: T1, Albumin; assay: Binding affinity to HSA assessed as Stern-Volmer quenching constant at 298 K by fluorescence spectroscopy; assay type: ADME; conditions: isolated protein
[26] = tested on: Candida albicans; assay: Antifungal activity against Candida albicans ATCC 90023 assessed as reduction in fungal cell viability incubated for 24 hrs by two fold serial dilution method; assay type: functional; conditions: ATCC 90023, 24 h; procedure, shortened: as §2
[27] = biological target: T1, Albumin; assay: Binding affinity to HSA assessed as binding constant at 298 K by fluorescence spectroscopy based Scatchard method; assay type: ADME; conditions: isolated protein
[28] = biological target: T1, Albumin; assay: Binding affinity to HSA assessed as Stern-Volmer quenching constant at 286 K by fluorescence spectroscopy; assay type: ADME; conditions: isolated protein
[29] = biological target: T1, Albumin; assay: Binding affinity to HSA assessed as change in gibbs free energy at 298 K by Van't Hoff plot analysis; assay type: ADME; conditions: isolated protein
[30] = tested on: Staphylococcus aureus; assay: Antibacterial activity against methicillin resistant Staphylococcus aureus assessed as change in drug resistance after 16 serial passages in presence of cefixime at 0.5 times of MIC incubated for 12 hrs by serial dilution method; assay type: functional, organism-based
[31] = tested on: Staphylococcus aureus; assay: Antibacterial activity against methicillin resistant Staphylococcus aureus assessed as fold change after 16 serial passages at 0.5 times of MIC incubated for 12 hrs by sequential passaging method; assay type: functional
[32] = tested on: Aspergillus fumigatus; assay: Antifungal activity against Aspergillus fumigatus assessed as reduction in fungal cell viability incubated for 24 hrs by two fold serial dilution method; assay type: functional; procedure, shortened: as §2
[33] = biological target: T1, Albumin; assay: Binding affinity to HSA assessed as quenching constant at 286 K by fluorescence spectroscopy; assay type: ADME; conditions: isolated protein
[34] = tested on: Staphylococcus aureus; assay: Antibacterial activity against Staphylococcus aureus ATCC 29213 assessed as reduction in bacterial cell viability incubated for 24 hrs by two fold serial dilution method; assay type: functional; conditions: ATCC 29213, 24 h; procedure, shortened: as §2
[35] = tested on: Escherichia coli; assay: Antibacterial activity against Escherichia coli ATCC 25922 assessed as reduction in bacterial cell viability incubated for 24 hrs by two fold serial dilution method; assay type: functional; conditions: ATCC 25922, 24 h; procedure, shortened: as §2
[36] = tested on: Staphylococcus aureus; assay: Antibacterial activity against Staphylococcus aureus assessed as reduction in bacterial cell viability in presence of cefixime incubated for 24 hrs by two fold serial dilution method; assay type: functional
[37] = tested on: Staphylococcus aureus; assay: Antibacterial activity against methicillin resistant Staphylococcus aureus N315 assessed as reduction in bacterial cell viability incubated for 24 hrs by two fold serial dilution method; assay type: functional; conditions: N315, 24 h
Procedure, shortened: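 MIC by two-fold serial dilution following CLSI, with chloromycin and norfloxacin as reference drugs.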

[38] = tested on: Candida albicans; assay: Synergistic antifungal activity against Candida albicans assessed as FICI in presence of fluconazole incubated for 24 hrs by two fold serial dilution method
[39] = tested on: Klebsiella pneumoniae; assay: Synergistic antibacterial activity against Klebsiella pneumoniae assessed as FICI in presence of cefixime incubated for 24 hrs by two fold serial dilution method; assay type: functional
[40] = tested on: Candida tropicalis; assay: Antifungal activity against Candida tropicalis assessed as reduction in fungal cell viability in presence of fluconazole incubated for 24 hrs by two fold serial dilution method
[41] = tested on: Klebsiella pneumoniae; assay: Antibacterial activity against Klebsiella pneumoniae assessed as reduction in bacterial cell viability in presence of cefixime incubated for 24 hrs by two fold serial dilution method; assay type: functional
[42] = tested on: Calf thymus DNA; assay: Binding affinity to calf thymus DNA by UV-visible spectrophotometric method; assay type: nucleic-acid assay; conditions: Bos taurus
[43] = tested on: Staphylococcus aureus; assay: Induction of membrane permeabilization in methicillin resistant Staphylococcus aureus assessed as increase in fluorescence intensity at 12 times of MIC incubated for 2 hr by propidium iodide staining based fluorescence microscopy; assay type: functional, organism-based; procedure, shortened: as §1
[44] = tested on: Acinetobacter baumannii; assay: Antibacterial activity against Acinetobacter baumannii assessed as reduction in bacterial cell viability incubated for 24 hrs by two fold serial dilution method; assay type: functional; procedure, shortened: as §2
[45] = tested on: Pseudomonas aeruginosa; assay: Antibacterial activity against Pseudomonas aeruginosa assessed as reduction in bacterial cell viability incubated for 24 hrs by two fold serial dilution method; assay type: functional; procedure, shortened: as §2
[46] = tested on: Enterococcus faecalis; assay: Antibacterial activity against Enterococcus faecalis assessed as reduction in bacterial cell viability incubated for 24 hrs by two fold serial dilution method; assay type: functional; procedure, shortened: as §2
[47] = biological target: T1, Albumin; assay: Binding affinity to HSA assessed as quenching constant at 310 K by fluorescence spectroscopy; assay type: ADME; conditions: isolated protein
[48] = Cytotoxicity against human A549 cells assessed as cell viability upto 139.52 uM incubated for 24 hrs by MTT assay relative to control; assay type: cell-based; conditions: read-out: Activity
Procedure, shortened: (§3)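 MTT viability assay in A549 and BEAS-2B cells, with doxorubicin at 0.50 μM as positive control. Viability is plotted with standard deviation from three independent experiments.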

[49] = tested on: Staphylococcus aureus; assay: Antibacterial activity against Staphylococcus aureus assessed as reduction in bacterial cell viability incubated for 24 hrs by two fold serial dilution method; assay type: functional; procedure, shortened: as §2
[50] = tested on: Calf thymus DNA; assay: Competitive binding affinity to calf thymus DNA assessed as inhibition of binding of neutral red by UV-visible spectrophotometric method; assay type: nucleic-acid assay; conditions: Bos taurus
[51] = tested on: Staphylococcus aureus; assay: Potency index, ratio of MIC of norfloxacin to MIC of compound for antibacterial activity against methicillin resistant Staphylococcus aureus N315 assessed as reduction in bacterial cell viability incubated for 24 hrs by two fold serial dilution method; assay type: functional
[52] = tested on: Candida parapsilosis; assay: Antifungal activity against Candida parapsilosis ATCC 22019 assessed as reduction in fungal cell viability incubated for 24 hrs by two fold serial dilution method; conditions: Lodderomyces parapsilosis, ATCC 22019, 24 h
[53] = tested on: Candida tropicalis; assay: Antifungal activity against Candida tropicalis assessed as reduction in fungal cell viability incubated for 24 hrs by two fold serial dilution method; assay type: functional; procedure, shortened: as §2
[54] = Cytotoxicity against human BEAS2B cells assessed as cell viability upto 139.52 uM incubated for 24 hrs by MTT assay relative to control; assay type: cell-based; conditions: BEAS-2B cells, read-out: Activity; procedure, shortened: as §3

T1 sequence (P02768 whole entry): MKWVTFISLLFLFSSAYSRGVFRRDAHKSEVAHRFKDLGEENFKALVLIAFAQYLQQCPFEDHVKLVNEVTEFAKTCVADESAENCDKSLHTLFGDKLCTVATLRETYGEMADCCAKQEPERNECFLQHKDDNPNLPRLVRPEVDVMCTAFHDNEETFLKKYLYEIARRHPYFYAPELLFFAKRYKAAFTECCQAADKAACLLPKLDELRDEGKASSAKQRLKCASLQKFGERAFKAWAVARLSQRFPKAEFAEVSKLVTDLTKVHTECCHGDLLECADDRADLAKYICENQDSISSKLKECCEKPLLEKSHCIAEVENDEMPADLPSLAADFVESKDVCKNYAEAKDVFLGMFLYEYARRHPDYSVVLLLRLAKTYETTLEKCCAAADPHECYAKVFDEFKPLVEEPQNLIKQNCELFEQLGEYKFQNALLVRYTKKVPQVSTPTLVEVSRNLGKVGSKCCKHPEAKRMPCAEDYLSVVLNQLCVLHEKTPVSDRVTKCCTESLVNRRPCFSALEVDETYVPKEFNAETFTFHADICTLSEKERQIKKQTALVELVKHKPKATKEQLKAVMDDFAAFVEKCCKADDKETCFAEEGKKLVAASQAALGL

C=CC1=C(C(=O)O)N2C(=O)[C@@H](NC(=O)/C(=N\OCC(=O)O)c3csc(N)n3)[C@H]2SC1 [CEFIXIME]
MIC [1]: 3.94 µM
MIC [2]: 7.88 µM
MIC [3]: 7.88 µM
MIC [4]: 26.1 µM
MIC [5]: 3.26 µM

CCn1cc(-c2csc(N)n2)c(=O)c2cc(F)c(N3CCN(C/C(C)=N/OC)CC3)cc21
Activity [6]: Active
Kb [7]: 1.81 ×10⁵ L/mol
MIC [8]: 70 µM (≈ 32.1 µg/mL)
MIC [9]: 70 µM (≈ 32.1 µg/mL)
MIC [10]: 4.36 µM
MIC [11]: 70 µM (≈ 32.1 µg/mL)
deltaH [12]: -6.9355 kcal/mol
fractional inhibitory concentration index (FICI) [13]: 0.5
MIC [14]: 2.18 µM
deltaS [15]: -6.247 J/mol.K
MIC [16]: 35 µM (≈ 16 µg/mL)
Ratio [17]: 5
KSV [18]: 1.57 ×10⁵ L/mol
fractional inhibitory concentration index (FICI) [19]: 1.25
MIC [20]: 17 µM (≈ 7.8 µg/mL)
deltaG [21]: -6.5084 kcal/mol
Kq [22]: 2.8 ×10¹³ L/mol/s
deltaG [23]: -6.4725 kcal/mol
Kb [24]: 1.44 ×10⁵ L/mol
KSV [25]: 1.79 ×10⁵ L/mol
MIC [26]: 17 µM (≈ 7.8 µg/mL)
Kb [27]: 1.63 ×10⁵ L/mol
KSV [28]: 1.89 ×10⁵ L/mol
deltaG [29]: -6.4904 kcal/mol
Activity [30]: inactive
fold change (FC) [31]: inactive
MIC [32]: 35 µM (≈ 16 µg/mL)
Kq [33]: 2.95 ×10¹³ L/mol/s
MIC [34]: 140 µM (≈ 64.2 µg/mL)
MIC [35]: 35 µM (≈ 16 µg/mL)
MIC [36]: 8.72 µM
MIC [37]: 9 µM (≈ 4.13 µg/mL)
fractional inhibitory concentration index (FICI) [38]: 0.281
fractional inhibitory concentration index (FICI) [39]: 0.625
MIC [40]: 17.4 µM
MIC [41]: 8.72 µM
K [42]: 2.51 ×10⁴ L/mol
Activity [43]: Active
MIC [44]: 279 µM (≈ 128 µg/mL)
MIC [45]: 70 µM (≈ 32.1 µg/mL)
MIC [46]: 70 µM (≈ 32.1 µg/mL)
Kq [47]: 2.45 ×10¹³ L/mol/s
viability at 24 h [48]: > 75%
MIC [49]: 35 µM (≈ 16 µg/mL)
Activity [50]: Active
Ratio [51]: 2
MIC [52]: 70 µM (≈ 32.1 µg/mL)
MIC [53]: 70 µM (≈ 32.1 µg/mL)
viability at 24 h [54]: > 75%
